In brackets after ≈: the same amount, converted by molar mass.
Legend:
Pseudomonas aeruginosa [1] = assay: Antimicrobial activity against ciprofloxacin-resistant Pseudomonas aeruginosa AM 85 grown under Mueller-Hinton medium by broth microdilution method; type: functional
Outline: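 AM 85 is a clinical isolate with efflux-mediated ciprofloxacin resistance. Grown overnight at 35 °C in Tryptic Soy Broth, then streaked on Tryptic Soy Agar. CLSI broth microdilution in cation-adjusted Mueller–Hinton broth, pH 7.3. DMSO stock (40 °C warming, 10 min sonication) diluted two-fold, 0.0625–128. MIC is the highest dilution with clear wells.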

Pseudomonas aeruginosa [2] = assay: Antimicrobial activity against ciprofloxacin-resistant Pseudomonas aeruginosa AM 85 grown under succinate minimum medium in presence of 1 uM FeCl3 by broth microdilution method; type: functional
Outline: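 Clinical efflux-mediated ciprofloxacin-resistant isolate AM 85, grown overnight at 35 °C in Tryptic Soy Broth and isolated on Tryptic Soy Agar. CLSI broth microdilution in succinate minimum medium, pH 7.0, supplemented with FeCl3 for iron-enriched conditions. Compounds were dissolved in DMSO (40 °C, 10 min sonication) and serially diluted two-fold, 0.0625–128. MIC is the highest dilution with clear wells.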

Pseudomonas aeruginosa [3] = assay: Antimicrobial activity against ciprofloxacin-sensitive Pseudomonas aeruginosa DSM 1117 grown under Mueller-Hinton medium by broth microdilution method; type: functional
Outline: (§1)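 Overnight cultures at 35 °C in Tryptic Soy Broth were streaked on Tryptic Soy Agar, and inocula were prepared per CLSI. Broth microdilution used two-fold serial dilutions of 0.0625–128 µg/mL from DMSO stocks made with gentle heating (40 °C) and 10 min sonication. Ciprofloxacin served as control in each series. MIC was the highest dilution with clear wells. Media: cation-adjusted Mueller–Hinton, pH 7.3; succinate minimum medium, pH 7.0, without or with 1 µM FeCl3 added.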

Pseudomonas aeruginosa [4] = assay: Antimicrobial activity against ciprofloxacin-sensitive Pseudomonas aeruginosa DSM 1117 grown under succinate minimum medium by broth microdilution method; type: functional; outline: as §1
[5] = Induction of iron complexation in mixed H2O/DMSO solvent mixture (0.2 mole fraction of DMSO) at 1:3 mixture of […] at 25 degC at 3.0 <pH <4.1 by UV-visible spectrophotometry; type: physicochemical
Outline: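 UV–visible spectra of 1:3 iron(III):ligand solutions were recorded across pH in H2O/DMSO at 0.2 DMSO mole fraction, 25 °C. pH was adjusted by automatic titrator addition of 0.1 M KOH prepared in the same solvent. The glass electrode was calibrated by titrating 0.1 M HCl with KOH in H2O/DMSO.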

Pseudomonas aeruginosa [6] = assay: Antimicrobial activity against ciprofloxacin-sensitive Pseudomonas aeruginosa DSM 1117 grown under succinate minimum medium in presence of 1 uM FeCl3 by broth microdilution method; type: functional; outline: as §1
[7] = Toxicity in human RBC assessed as induction of hemolysis up to 384 ug/ml after 1 hr relative to saponin; type: cell-based, Erythrocyte; conditions: red blood cells (RBC), read-out: Activity
Outline: (§2)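 Human red blood cells were washed three times in TRIS buffer (10 mmol/l TRIS, 150 mmol/l NaCl, pH 7.4) and suspended at 0.5% (v/v). 15 µL of test or control solution was added to 235 µL suspension, in triplicate, with 1% saponin as 100% hemolysis and DMSO/TRIS as negative controls. Incubation was 1 h at 37 °C. After centrifugation, supernatant OD was read at 405 nm.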

Pseudomonas aeruginosa [8] = assay: Antimicrobial activity against ciprofloxacin-resistant Pseudomonas aeruginosa AM 85 grown under succinate minimum medium by broth microdilution method; type: functional
Outline: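 AM 85 is a clinical isolate with efflux-mediated ciprofloxacin resistance. Overnight growth at 35 °C in Tryptic Soy Broth, then Tryptic Soy Agar plates. CLSI broth microdilution in iron-deprived succinate minimum medium, pH 7.0, with no iron added. Two-fold dilutions (0.0625–128) from a DMSO stock made with 40 °C warming and 10 min sonication. MIC read as the highest dilution with clear wells.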

[9] = Toxicity in human RBC assessed as induction of hemolysis after 1 hr relative to saponin; type: cell-based, Erythrocyte; conditions: red blood cells (RBC), read-out: Activity; outline: as §2
[10] = Toxicity in human RBC assessed as induction of hemolysis at 384 ug/ml after 1 hr relative to saponin; type: cell-based, Erythrocyte; conditions: red blood cells (RBC), read-out: Activity; outline: as §2

| SMILES | MIC (Pseudomonas aeruginosa [1]) [µg/mL] | MIC (Pseudomonas aeruginosa [2]) [µg/mL] | MIC (Pseudomonas aeruginosa [3]) [µg/mL] | MIC (Pseudomonas aeruginosa [4]) [µg/mL] | Activity [5] | MIC (Pseudomonas aeruginosa [6]) [µg/mL] | hemolysis at 1 h [7] [%] | MIC (Pseudomonas aeruginosa [8]) [µg/mL] | hemolysis at 1 h [9] [%] | hemolysis at 1 h, 384 ug/ml [10] [%] |
| --- | --- | --- | --- | --- | --- | --- | --- | --- | --- | --- |
| O=C(O)c1cn(C2CC2)c2cc(N3CCN(C(=O)c4cccc(O)c4O)CC3)c(F)cc2c1=O | > 128 | 32 | > 128 | 32 (≈ 68.5 µM) | Active | 16 | < 10 | 64 (≈ 137 µM) |  |  |
| O=C(O)c1cn(C2CC2)c2cc(N3CCNCC3)c(F)cc2c1=O [CIPROFLOXACIN] | 16 (≈ 48.3 µM) | 32 |  |  |  |  |  | 16 (≈ 48.3 µM) | < 10 |  |
| O=C(NCCCC(CCCNC(=O)c1cccc(O)c1O)(CCCNC(=O)c1cccc(O)c1O)C(=O)N1CCN(c2cc3c(cc2F)c(=O)c(C(=O)O)cn3C2CC2)CC1)c1cccc(O)c1O | > 128 | > 128 | > 128 | > 128 |  | > 128 |  | > 128 |  | 40 |
| O=C(CCCN1CCN(c2cc3c(cc2F)c(=O)c(C(=O)O)cn3C2CC2)CC1)OCC(CCCNC(=O)c1cccc(O)c1O)(CCCNC(=O)c1cccc(O)c1O)CCCNC(=O)c1cccc(O)c1O | > 128 | > 128 | 64 (≈ 62.4 µM) | 64 (≈ 62.4 µM) |  | 32 |  | > 128 | < 10 |  |
| COC(=O)CN1CCN(c2cc3c(cc2F)c(=O)c(C(=O)O)cn3C2CC2)CC1 | > 128 | > 128 | 8 (≈ 19.8 µM) | 16 (≈ 39.7 µM) |  | 16 | < 10 | > 128 |  |  |
| O=C(CCN1CCN(c2cc3c(cc2F)c(=O)c(C(=O)O)cn3C2CC2)CC1)OCC(CCCNC(=O)c1cccc(O)c1O)(CCCNC(=O)c1cccc(O)c1O)CCCNC(=O)c1cccc(O)c1O | > 128 | > 128 | > 128 | > 128 |  | 64 |  | > 128 | < 10 |  |
| O=C(O)CN1CCN(c2cc3c(cc2F)c(=O)c(C(=O)O)cn3C2CC2)CC1 | 16 (≈ 41.1 µM) | 16 | 0.25 (≈ 0.642 µM) | 0.125 (≈ 0.321 µM) |  | 0.125 |  | 16 (≈ 41.1 µM) |  | 40 |
| O=C(CN1CCN(c2cc3c(cc2F)c(=O)c(C(=O)O)cn3C2CC2)CC1)OCC(CCCNC(=O)c1cccc(O)c1O)(CCCNC(=O)c1cccc(O)c1O)CCCNC(=O)c1cccc(O)c1O | > 128 | > 128 | 8 (≈ 8.02 µM) | 8 (≈ 8.02 µM) |  | 4 |  | > 128 | < 10 |  |

— ChEMBL document CHEMBL3351518, “Synthesis and antibacterial activity of catecholate-ciprofloxacin conjugates” (Bioorg Med Chem, 2014)
